Most compounds without a hit are left out; they make up all but 3.8% or so of the library.
OX1R antag-1: OX1R (human) antagonism. inhibition, % at 6.6 µM. O43613. AID 485270. 330,000 compounds, 1.8% hits. OX1R-expressing cells, FRET antagonist read-out; in the data active means inhibition mostly above about 38%, no sharp cut-off; inactive means mostly below about 40%
Target sequence (O43613 whole entry, looked up): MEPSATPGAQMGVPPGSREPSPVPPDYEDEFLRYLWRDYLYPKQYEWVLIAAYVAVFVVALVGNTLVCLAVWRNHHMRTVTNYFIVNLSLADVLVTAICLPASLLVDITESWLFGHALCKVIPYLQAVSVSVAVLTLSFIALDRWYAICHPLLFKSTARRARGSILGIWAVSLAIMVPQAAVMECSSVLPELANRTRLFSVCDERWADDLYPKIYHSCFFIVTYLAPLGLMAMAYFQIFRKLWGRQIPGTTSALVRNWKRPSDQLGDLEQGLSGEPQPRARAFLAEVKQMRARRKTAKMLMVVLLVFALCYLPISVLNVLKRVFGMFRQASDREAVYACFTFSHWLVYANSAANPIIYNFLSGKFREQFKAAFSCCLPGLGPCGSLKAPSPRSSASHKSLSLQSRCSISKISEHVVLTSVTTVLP
MPTP block: permeability transition pore inhibition; isolated mouse mitochondria, Ca2+ swelling absorbance, 30 min; inhibition, % at 10 µM; 360,000 compounds, 1.4% hits; AID 602449;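 active means inhibition of 50% or more, scaled per plate between neutral and stimulator controls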
OX1R antag-2: human HCRTR1 antagonism; AID 434989; 330,000 compounds, 0.43% hits; CHO/OX1R cells, Fluo-8 calcium fluorescence, orexin A; inhibition, % at 5 µM;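 active means inhibition above its plate's threshold, mean inhibition of all tested compounds on the plate plus 3 SD, cut at about 37% in these data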
GPR7 antag: antagonists of human GPR7 (neuropeptides B/W receptor 1) | 290,000 compounds, 1.1% hits | GPR7-expressing cells, fluorescence antagonist assay | AID 1861 | P48145 | inhibition, % at 4.4 µM; in the data active means inhibition above about 16%, passing the limit was not always enough;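 further: cells stimulated with the agonist NPW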
CHO parental Ca: signal in parental CHO cells, OX1R antagonist counter-screen; parental CHO-K1, ATP-induced calcium, Fluo-8 fluorescence; inhibition, % at 5.6 µM; 330,000 compounds, 0.63% hits; AID 463079;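 active means inhibition above that plate's mean sample inhibition plus 3 SD, cut at about 26% in these data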
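material = parental CHO cells | also added = ATP as calcium-mobilizing challenge | dosing = single point at 5.6 µM | detection = intracellular calcium via Fluo-8 no-wash fluorescent dye | read-out = % inhibition | benchmarks = low control ATP plus DMSO, high control DMSO only | repeats = one well per compound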
Large screens that a line does not name were inactive.

O=C(COc1ccccc1/C=C1\SC(=O)NC1=O)Nc1ccccc1	OX1R antag-1 59
O=[N+]([O-])C(/C=C(\Cl)[N+](=O)[O-])=C(N1CCCCC1)N1CCCCC1	OX1R antag-1 64
C=CCn1c(C)cc(C(=O)CSc2nnc(Cc3ccccc3)o2)c1C	none
O=S(=O)(NCc1csc(-c2ccccc2)n1)c1ccc(Cl)s1	none
O=C(c1ccc2c(c1)C(=O)N(Cc1ccco1)C2=O)N1CCOCC1	none
C=CCn1c(O)c(N=Nc2ccccc2O)c2ccccc21	OX1R antag-2 77, CHO parental Ca 67 (no result: GPR7 antag)
COc1ccc(NC(=O)c2cc(-c3cccc(OC)c3)on2)cc1	none
COc1ccccc1N(CC(=O)NCCSCc1ccco1)S(=O)(=O)c1ccccc1	OX1R antag-1 50.9
Cc1ccc(NC(=O)/C(=C\c2cccc([N+](=O)[O-])c2)NC(=O)c2cccs2)cc1	OX1R antag-1 52
CC1(C)CCN2CCC(C)(C)c3c(O)ccc1c32	OX1R antag-2 41, CHO parental Ca 38
CC1=C(C(=O)NC2CCCc3c2cnn3-c2cccc(C)c2C)OCCO1 (stereo not given)	OX1R antag-1 67
CCOc1ncccc1C(=O)Nc1nnc(C)s1	none
CC1CC(C)CN(CCCNC(=O)C2CCN(c3ncnc4c3sc3cccc(F)c34)CC2)C1 (stereo not given)	OX1R antag-1 55 (no result: MPTP block)
O=C(Nc1cccc(C(=O)O)c1)/C(=C\c1ccc2c(c1)OCO2)NC(=O)c1ccccc1Br	none (no result: OX1R antag-1, OX1R antag-2, GPR7 antag, CHO parental Ca)
NNC(=O)c1ccc([N+](=O)[O-])c(CS(=O)(=O)c2ccc(Cl)cc2)c1	none
CCOc1cc(/C=N/Nc2nnc(C)n2N)ccc1O	OX1R antag-1 61.3
CN(C)CCCN(C(=O)CCc1ccccc1)c1nc2c(F)cccc2s1	GPR7 antag 21
Cc1cc(C)cc(NC(=O)CCNS(=O)(=O)c2cc(Br)cnc2N)c1	OX1R antag-1 65
Cc1ccc(NC(=O)CN(C)CC(=O)Nc2ccc(N3CCOCC3)cc2)c([N+](=O)[O-])c1	none
COc1ccc(/C=C2\Oc3cc(OCC(=O)N4CCC[C@H]4C(=O)O)ccc3C2=O)cc1OC	OX1R antag-1 51
O=c1c2c(nc3nc(NCc4cccc(Cl)c4)[nH]n13)CCC2	none
O=C(c1ccco1)N1CCN(c2ncnc3c2oc2ccccc23)CC1	OX1R antag-1 74
O=c1c2ccc([N+](=O)[O-])cc2ncn1CCOc1ccccc1	OX1R antag-1 68
N#Cc1ccc(CSc2nnc(-c3ccncc3)n2CCc2ccccc2)cc1	none
O=C(COC(=O)c1cc([N+](=O)[O-])ccc1Cl)NCCc1ccccc1	none (no result: GPR7 antag)
O=C1C(Cl)=C(NCCN2CCOCC2)C(=O)c2ccccc21	OX1R antag-1 61.4
CCN(CC(=O)NC)S(=O)(=O)c1ccc(Br)cc1	GPR7 antag 16
O=C(O)CCNc1cc(N2CCN(C(=O)c3ccco3)CC2)c2noc3c2c1C(=O)c1ccccc1-3	OX1R antag-1 76
CCOC(=O)c1c(CSc2ccc(CC)cc2)oc2ccc(O)c(CN(C)C)c12	CHO parental Ca 67
CCOc1ccc(N=Nc2ccc(O)c3ncccc23)cc1	none (no result: OX1R antag-1, OX1R antag-2, CHO parental Ca)
Cc1cc2c(cc1C)-n1nnnc1C(N1CCCNCC1)C(=O)N2 (stereo not given)	none (no result: OX1R antag-1, OX1R antag-2, GPR7 antag, CHO parental Ca)
Cc1csc(CNC(=O)c2ccc(OC3CCN(CCc4ccccc4)CC3)cc2)n1	none
CC(C)(C)OC(=O)N1CCc2onc(-c3ccc(-n4cc(C5=CCCCC5)nn4)cc3)c2C1=O	none (no result: OX1R antag-1, OX1R antag-2, GPR7 antag, CHO parental Ca)
O=[N+]([O-])c1cc(/C=N/Nc2nc3ccccc3[nH]2)c(O)cc1O	none (no result: MPTP block)
CCNC(=S)N=Nc1c(O)[nH]c2ccc([N+](=O)[O-])cc12	OX1R antag-1 46
O=C1CCCC(=O)N1c1ccc(NCCOCCO)c([N+](=O)[O-])c1	none
Cc1cccc(C)c1NC(=O)c1ccc([N+](=O)[O-])s1	none
Brc1ccc2[nH]c3c(N4CCc5ccccc5C4)ncnc3c2c1	OX1R antag-2 44, CHO parental Ca 47 (no result: MPTP block)
Cc1cc(NC(=O)c2ccc(C)c([N+](=O)[O-])c2)no1	none
CC(NC(=O)C1CCN(CCOc2ccc(Cl)cc2)CC1)c1cccc2ccccc12 (stereo not given)	none (no result: OX1R antag-1, OX1R antag-2, GPR7 antag, CHO parental Ca)
CC[C@@]1(C(=O)OC)N[C@H](CN(C)C(=O)Nc2ccc(C)cc2)[C@@H]2C(=O)N(C)C(=O)[C@@H]21	none (no result: GPR7 antag)
Cc1cccc(CCN2C(Nc3ccccc3)=NC[C@@H]2CC(C)C)c1	OX1R antag-2 49 (no result: GPR7 antag)
COc1ccc(-c2c([C@H]3[C@H]4C=CC[C@@H](C)[C@@H]4C(=O)N3Cc3ccccc3)ccc3ccccc23)cc1OC	none (no result: GPR7 antag)
CCOc1ccc(Br)cc1S(=O)(=O)NC(=O)c1ccccc1	none
O=C(NC1CCCC1)c1ccc2nc(-c3ccco3)c(-c3ccco3)nc2c1	OX1R antag-1 63
Cc1ccc(-c2nc(CSCC(=O)N3CCCC3)c(C)o2)cc1	none
CCN(CC(=O)NC)S(=O)(=O)c1ccc(C)cc1	none
COc1ccc(CNC(=O)CN2C(=O)CSc3ccc(S(=O)(=O)N4CCOCC4)cc32)cc1	none
Cc1ccc(S(=O)(=O)CC(N)=O)cc1	CHO parental Ca 69.6
Cc1ccc(S(=O)(=O)N2[C@@H](c3cccc(Cl)c3)C(C(=O)O)=CC[C@H]2c2ccc(Cl)cc2)cc1	OX1R antag-1 74 (no result: GPR7 antag)
Cc1cc(-c2nn(-c3ccccc3F)cc2CN2CCN(c3ccncc3)CC2)c(C)s1	none
COc1ccccc1NC(=O)CSc1nnc(CCC(=O)Nc2ccccc2F)n1C	none
O/N=C/c1ccc2ccccc2n1	none
Nc1ncncc1-c1ccc([N+](=O)[O-])cc1	OX1R antag-1 63
Cc1ccc(Sc2ccc([N+](=O)[O-])cc2[N+](=O)[O-])nc1	none
Cc1cc(C(C)(C)C)oc1C(=O)N(CC(=O)NC1CCCC1)c1ccc(F)cc1	OX1R antag-1 54
CCc1nc(SCC(=O)N2CCCc3ccccc32)c2oc3ccccc3c2n1	OX1R antag-1 48
O=C(O)c1ccccc1Nc1ccc([N+](=O)[O-])cc1	none
O=C(Cc1ccc(Cl)cc1)Nc1cc(S(=O)(=O)N2CCOCC2)ccc1N1CCCC1	none
O=[N+]([O-])c1cc2oc3c(c2c(C=NCc2ccncc2)c1O)CCCC3	none (no result: OX1R antag-1, OX1R antag-2, CHO parental Ca)
CCOc1ccc(NC(=S)NCc2ccco2)cc1	none
O=C(Nc1ccc(C(F)(F)F)cc1)C1CCCCN1S(=O)(=O)c1ccccc1 (stereo not given)	none (no result: GPR7 antag)
CN(C(=O)COC(=O)c1cc([N+](=O)[O-])ccc1Cl)c1ccccc1	OX1R antag-1 66
Cc1cc2cc3c(cc2nc1SCc1ccccn1)OCCO3	none
CN1C(=O)c2ccc(C(=O)Nc3ccccc3O)cc2C1=O	OX1R antag-1 41
